# Activity calls are given as the source filed them. The rule behind the calls is not given here.
# Assays:
# [1] = Oral bioavailability in nu/nu mouse at 10 mg/kg measured up to 24 hrs postdose by LC/MS/MS analysis; format: ADME, organism-based; details: in vivo
# Procedure, shortened: (§1)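 Female nu/nu nude mice dosed IV via tail vein at 5 mg/kg or orally at 10 mg/kg. Blood sampled at 0.083, 0.25, 0.5, 1, 2, 4, 8 and 24 h post-dose (orbital sinus, terminal cardiac puncture; EDTA-2K). Plasma separated at 4 °C, precipitated with acetonitrile containing internal standard, quantified by LC/MS/MS.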
# [2] = target: T1, Tyrosine-protein phosphatase non-receptor type 11 (Homo sapiens) (UniProt Q06124); experiment: Allosteric inhibition of SHP2 in human NCI-H661 cells assessed as downregulation of phosphorylated AKT levels at 2.5 to 20 uM after 2 hrs by Western blot analysis; format: cell-based
# T1 sequence (whole entry): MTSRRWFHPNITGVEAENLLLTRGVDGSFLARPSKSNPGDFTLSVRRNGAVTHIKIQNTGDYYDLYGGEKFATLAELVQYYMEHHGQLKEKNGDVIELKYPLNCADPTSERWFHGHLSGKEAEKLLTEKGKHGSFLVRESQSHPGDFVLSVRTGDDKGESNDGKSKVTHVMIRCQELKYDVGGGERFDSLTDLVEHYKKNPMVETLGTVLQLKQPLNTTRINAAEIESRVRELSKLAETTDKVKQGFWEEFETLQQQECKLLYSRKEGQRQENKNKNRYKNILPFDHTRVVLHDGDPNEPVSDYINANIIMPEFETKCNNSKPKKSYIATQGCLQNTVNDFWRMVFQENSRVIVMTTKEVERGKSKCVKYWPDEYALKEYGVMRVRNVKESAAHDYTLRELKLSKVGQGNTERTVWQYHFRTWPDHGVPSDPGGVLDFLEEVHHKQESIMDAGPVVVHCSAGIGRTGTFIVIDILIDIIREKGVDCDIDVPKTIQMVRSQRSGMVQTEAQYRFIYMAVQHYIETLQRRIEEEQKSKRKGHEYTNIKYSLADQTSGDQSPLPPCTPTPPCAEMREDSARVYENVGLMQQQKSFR
# Procedure, shortened: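 NCI-H661 cells in 6-well plates exposed to inhibitor 2 h at 37 °C. RIPA lysates separated by SDS-PAGE, transferred to PVDF, milk-blocked, probed overnight at 4 °C for pERK1/2, ERK1/2, pAKT and AKT. Repeated at least three times.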
# [3] = Half life in nu/nu mouse at 10 mg/kg, po measured up to 24 hrs postdose by LC/MS/MS analysis; format: ADME, organism-based; details: in vivo; procedure, shortened: as §1
# Homo sapiens [4] = species: Homo sapiens; experiment: Selectivity ratio of IC50 for PTP1B (unknown origin) expressed in Escherichia coli BL21(DE3) to IC50 for SHP2 E76A mutant (unknown origin) expressed in Escherichia coli BL21(DE3)
# Procedure, shortened: (§2)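 Ratio of IC50 values from one DIFMUP fluorescence assay (Ex/Em 358/455), room temperature, 0.1 M sodium acetate pH 5.0. His-tagged SHP2 E76A (1.5 nM) or counter-phosphatase purified from E. coli, preincubated 20 min with compound (eight 3-fold dilutions), then DIFMUP added for 20 min. DIFMUP was at Km for each counter-phosphatase. Duplicates; IC50 from at least three independent experiments.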
# Homo sapiens [5] = species: Homo sapiens; experiment: Selectivity ratio of IC50 for VHR (unknown origin) expressed in Escherichia coli BL21(DE3) to IC50 for SHP2 E76A mutant (unknown origin) expressed in Escherichia coli BL21(DE3); procedure, shortened: as §2
# SF-268 = experiment: Effect on YAP gene expression in human SF268 cells at 10 to 20 uM after 2 hrs by qRT-PCR analysis; format: functional, cell-based
# Procedure, shortened: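 SF268 cells exposed to DMSO, 10 μM or 20 μM inhibitor for 2 h. RNA extracted, reverse-transcribed, and CTGF, CYR61, ANKRD1 and YAP mRNA quantified by qPCR; mean±s.d., n=3.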
# [6] = Allosteric inhibition of SHP2 E76A mutant (unknown origin) expressed in Escherichia coli BL21(DE3) using DIFMUP as substrate preincubated for 20 mins followed by substrate addition measured after 20 mins by phosphatase assay; parameters: species or system Homo sapiens
# Procedure, shortened: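 His-tagged SHP2 constructs expressed in E. coli BL21(DE3) (0.5 mM IPTG, 5 h, 30 °C) and Ni-column purified. 1.5 nM enzyme preincubated 20 min at room temperature with compound in 0.1 M sodium acetate pH 5.0. DIFMUP then added, 20 min further, fluorescence at 358/455 nm. Eight 3-fold dilutions, duplicate wells, IC50 from at least three independent experiments.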
# [7] = target: T1, Tyrosine-protein phosphatase non-receptor type 11 (Homo sapiens); experiment: Allosteric inhibition of SHP2 in human NCI-H661 cells assessed as downregulation of ERK1/2 activation at 10 uM after 60 mins by Western blot analysis; format: cell-based
# Procedure, shortened: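 NCI-H661 cells given 10 µM inhibitor over a time course. Lysates immunoblotted for p-ERK1/2, ERK1/2, p-AKT and AKT. Repeated at least three times.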
# THP-1 = experiment: Antiproliferative activity against human THP1 cells at 3 to 6 uM after 2 days by CellTiter-Glo assay; format: functional, cell-based
# Procedure, shortened: (§3)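 3000 cells/well in 96-well plates, grown overnight, then inhibitor at indicated concentrations for 2 days (48 h). Viability by CellTiter-Glo; mean±s.d., n=3.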
# Homo sapiens [8] = species: Homo sapiens; experiment: Allosteric inhibition of SHP2 E76A mutant (unknown origin) assessed as reduction in SHP2-mediated YAP Y357 peptide dephosphorylation. preincubated for 15 mins before YAP pY357 peptide addition and measured after 15 mins post substrate addition
# Procedure, shortened: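 Purified SHP2 E76A (1.5 nM) preincubated 15 min with 20 μM inhibitor in 20 mM Tris-HCl pH 7.4, 100 mM NaCl, 1 mM EDTA, 2 mM DTT. 100 μM YAP pY357 peptide added for 15 min. Enzyme removed on 30 kD filters; products dot-blotted and probed with p-YAP(Y357) antibody (1:1000) with ECL detection.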
# KOPN-8 = experiment: Antiproliferative activity against human KOPN8 cells at 3 to 6 uM after 2 days by CellTiter-Glo assay; format: functional, cell-based; procedure, shortened: as §3
# KG-1a = experiment: Antiproliferative activity against human KG1a cells at 3 to 6 uM after 2 days by CellTiter-Glo assay; format: functional, cell-based; procedure, shortened: as §3
# [9] = target: Dual specificity protein phosphatase 3 (Homo sapiens, UniProt P51452); experiment: Inhibition of VHR (unknown origin) expressed in Escherichia coli BL21(DE3) using DIFMUP as substrate preincubated for 20 mins followed by substrate addition measured after 20 mins by phosphatase assay
# Chain of Dual specificity protein phosphatase 3 (P51452 whole entry): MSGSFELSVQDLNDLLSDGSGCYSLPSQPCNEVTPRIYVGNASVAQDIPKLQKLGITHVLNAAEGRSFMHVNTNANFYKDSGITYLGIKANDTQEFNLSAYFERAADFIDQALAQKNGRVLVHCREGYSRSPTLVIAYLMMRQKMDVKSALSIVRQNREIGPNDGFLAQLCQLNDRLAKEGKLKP
# Procedure, shortened: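 Phosphatases purified from E. coli and run as for SHP2 E76A: 20 min room-temperature preincubation with compound in 0.1 M sodium acetate pH 5.0, then DIFMUP at each enzyme's Km, 20 min, fluorescence 358/455 nm. Eight 3-fold dilutions in duplicate; IC50 from at least three independent experiments.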
# Homo sapiens [10] = species: Homo sapiens; experiment: Selectivity ratio of IC50 for MKP3 (unknown origin) expressed in Escherichia coli BL21(DE3) to IC50 for SHP2 E76A mutant (unknown origin) expressed in Escherichia coli BL21(DE3); procedure, shortened: as §2
smiles,measurement,setting,value
CC1(N)CCN(c2nc(-c3ccc4cc(Br)ccc4c3)cs2)CC1,bioavailability,[1],67%
same,inhibition,[2],Active
same,half-life,[3],798 min
same,Ratio IC50,Homo sapiens [4],> 30
same,Ratio IC50,Homo sapiens [5],> 30
same,Activity,SF-268,inactive
same,IC50,[6],710 nM
same,inhibition,[7],Active
same,Activity,THP-1,Active
same,inhibition,Homo sapiens [8],Active
same,Activity,KOPN-8,Active
same,Activity,KG-1a,Active
same,IC50,[9],> 100 µM
same,Ratio IC50,Homo sapiens [10],> 30

# Reference: ChEMBL document CHEMBL4028906, “Allosteric Inhibitors of SHP2 with Therapeutic Potential for Cancer Treatment” (J Med Chem, 2017)
